Active and inactive are the calls of the source. No cut-off for these calls is given here.
Columns and labels:
[1] = molecular target: T1, Maternal embryonic leucine zipper kinase (Homo sapiens, UniProt Q14680); assay: Inhibition of MELK (unknown origin)
Target sequence in this assay (Q14680 whole entry): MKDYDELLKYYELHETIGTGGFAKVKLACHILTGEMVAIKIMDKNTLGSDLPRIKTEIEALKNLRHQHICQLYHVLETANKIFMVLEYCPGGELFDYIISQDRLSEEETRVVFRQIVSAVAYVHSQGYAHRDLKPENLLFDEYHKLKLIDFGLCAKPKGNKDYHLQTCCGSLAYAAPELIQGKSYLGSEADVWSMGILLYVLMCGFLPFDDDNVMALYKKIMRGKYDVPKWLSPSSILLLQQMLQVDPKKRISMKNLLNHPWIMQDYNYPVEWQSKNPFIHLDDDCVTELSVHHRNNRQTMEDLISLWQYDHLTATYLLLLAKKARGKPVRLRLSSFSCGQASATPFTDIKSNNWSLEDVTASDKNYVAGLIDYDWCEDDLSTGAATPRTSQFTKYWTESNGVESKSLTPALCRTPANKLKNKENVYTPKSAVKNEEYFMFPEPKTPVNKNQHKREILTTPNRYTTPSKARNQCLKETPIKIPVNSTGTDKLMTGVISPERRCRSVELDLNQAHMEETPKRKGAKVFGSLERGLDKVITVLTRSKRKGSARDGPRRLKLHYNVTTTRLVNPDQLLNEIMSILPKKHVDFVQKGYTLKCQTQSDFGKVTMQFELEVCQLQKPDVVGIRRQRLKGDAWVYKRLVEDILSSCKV

MDA-MB-231 [2] = assay: Cytotoxicity against human MDA-MB-231 cells assessed as cell growth inhibition after 3 days by MTT assay; assay type: functional, cell-based; conditions: MDA-MB-231, 72 h
In short: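 MDA-MB-231 cells (10^4/well) in DMEM with 10% FBS at 37 °C, 5% CO2 were plated overnight, then exposed to compounds at the indicated concentrations or 1% DMSO control for 3 d. MTT (5 mg/mL stock) was added for 2 h. Absorbance was read at 570 nm with a 630 nm reference. Values are mean ± SD, n = 3.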

[3] = molecular target: Signal transducer and activator of transcription 3 (Homo sapiens) (UniProt P40763); assay: Inhibition of STAT3 at Tyr705 in human MDA-MB-468 cells at 5 uM after 8 hrs by Western blot method; assay type: cell-based
Sequence of Signal transducer and activator of transcription 3 (Homo sapiens) (P40763 whole entry): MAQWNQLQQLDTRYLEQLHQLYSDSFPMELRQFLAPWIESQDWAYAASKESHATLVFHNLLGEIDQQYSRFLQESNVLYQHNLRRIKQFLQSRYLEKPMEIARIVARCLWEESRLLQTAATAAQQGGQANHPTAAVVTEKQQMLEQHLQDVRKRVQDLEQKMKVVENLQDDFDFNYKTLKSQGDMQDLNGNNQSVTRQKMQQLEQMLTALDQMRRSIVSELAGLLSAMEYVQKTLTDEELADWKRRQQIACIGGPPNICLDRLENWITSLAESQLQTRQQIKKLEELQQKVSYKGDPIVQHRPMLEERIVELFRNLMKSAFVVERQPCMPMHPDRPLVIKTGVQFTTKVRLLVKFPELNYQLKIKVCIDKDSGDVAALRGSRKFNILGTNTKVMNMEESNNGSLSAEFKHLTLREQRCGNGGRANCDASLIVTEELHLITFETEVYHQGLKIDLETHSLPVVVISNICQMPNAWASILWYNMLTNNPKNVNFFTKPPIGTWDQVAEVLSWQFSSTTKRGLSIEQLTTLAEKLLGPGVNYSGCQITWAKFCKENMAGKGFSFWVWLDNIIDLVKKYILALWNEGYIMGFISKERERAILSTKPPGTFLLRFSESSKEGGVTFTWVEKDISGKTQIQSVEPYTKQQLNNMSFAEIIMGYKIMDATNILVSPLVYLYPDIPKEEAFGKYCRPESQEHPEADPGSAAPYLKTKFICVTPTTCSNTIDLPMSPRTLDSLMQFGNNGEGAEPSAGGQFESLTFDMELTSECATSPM

MDA-MB-468 = assay: Effect on p53 levels in human MDA-MB-468 cells at 5 uM up to 48 hrs by Western blot method; assay type: functional, cell-based
In short: (§1)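 Cells were treated at 5 µM over 48 h. Total lysates were made in RIPA with protease/phosphatase inhibitors, 30 µg protein was run on 10% SDS-PAGE and moved to nitrocellulose. Primary antibodies were applied overnight at 4 °C, then IRDye 800 anti-mouse or Alexa Fluor 680 anti-rabbit secondaries for 1 h at RT, with infrared imaging. Actin served as loading control. Band changes are given as percent of control, mean ± SD, n = 2.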

[4] = molecular target: Tyrosine-protein kinase Blk (Homo sapiens, UniProt P51451); assay: Inhibition of BLK (unknown origin)
Sequence of Tyrosine-protein kinase Blk (P51451 whole entry): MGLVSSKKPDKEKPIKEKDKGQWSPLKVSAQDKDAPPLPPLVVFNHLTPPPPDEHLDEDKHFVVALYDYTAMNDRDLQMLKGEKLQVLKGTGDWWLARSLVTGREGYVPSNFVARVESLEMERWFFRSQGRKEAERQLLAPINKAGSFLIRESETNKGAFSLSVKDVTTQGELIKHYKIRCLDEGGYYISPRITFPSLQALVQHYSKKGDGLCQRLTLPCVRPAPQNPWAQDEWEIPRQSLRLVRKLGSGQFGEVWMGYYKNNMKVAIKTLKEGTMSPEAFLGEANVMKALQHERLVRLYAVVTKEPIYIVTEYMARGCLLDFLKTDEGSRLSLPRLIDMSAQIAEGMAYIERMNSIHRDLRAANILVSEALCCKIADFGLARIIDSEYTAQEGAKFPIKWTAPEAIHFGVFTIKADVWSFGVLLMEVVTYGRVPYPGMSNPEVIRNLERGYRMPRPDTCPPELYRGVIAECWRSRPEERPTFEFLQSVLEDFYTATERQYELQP

[5] = molecular target: Tyrosine-protein kinase CSK (Homo sapiens, UniProt P41240); assay: Inhibition of CSK (unknown origin)
[6] = molecular target: Receptor tyrosine-protein kinase erbB-4 (Homo sapiens, UniProt Q15303); assay: Inhibition of ERBB4/HER4 (unknown origin)
[7] = molecular target: T1, Maternal embryonic leucine zipper kinase; assay: Inhibition of MELK in human MDA-MB-231 cells assessed as decrease in cyclin A2 level at 5 uM measured over 48 hrs by Western blot method; assay type: cell-based; in short: as §1
Target sequence in this assay (Q14680 whole entry, looked up): as the sequence (Q14680 whole entry) above

[8] = molecular target: Tyrosine-protein kinase Fer (Homo sapiens, UniProt P16591); assay: Inhibition of FER (unknown origin)
[9] = molecular target: Signal transducer and activator of transcription 3 (Homo sapiens) (UniProt P40763); assay: Inhibition of STAT3 phosphorylation in human MDA-MB-468 cells assessed as down regulation of Bcl-XL level at 5 uM up to 48 hrs by Western blot method; assay type: cell-based; in short: as §1
[10] = molecular target: Fibroblast growth factor receptor 1 (Homo sapiens, UniProt P11362); assay: Inhibition of FGFR1 (unknown origin)
[11] = molecular target: Signal transducer and activator of transcription 3 (Homo sapiens) (UniProt P40763); assay: Inhibition of STAT3 at Tyr705 in human MDA-MB-231 cells at 5 uM after 8 hrs by Western blot method; assay type: cell-based
[12] = molecular target: Signal transducer and activator of transcription 3 (Homo sapiens) (UniProt P40763); assay: Inhibition of STAT3 in human MDA-MB-231 cells assessed as decrease in autophagic flux by measuring accumulation of LC3B-2 level at 5 uM after 4 hrs in presence of bafilomycin A by Western blot method; assay type: cell-based
In short: (§2)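 Cells were exposed for 4 h to 5 µM compound, DMSO vehicle, or 1% O2 as hypoxic autophagy control. Bafilomycin A1 (100 nM) was added 4 h before harvest. Lysis was in NP40 buffer with protease/phosphatase inhibitors, then 16,300g spin for 15 min at 4 °C, SDS-PAGE and PVDF transfer. Blots were probed overnight at 4 °C with anti-LC3B (1:3000), then HRP secondary (1:10,000) for 2 h, with ECL detection of LC3B-I and LC3B-II.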

[13] = molecular target: Signal transducer and activator of transcription 3 (Homo sapiens) (UniProt P40763); assay: Inhibition of STAT3 phosphorylation in human MDA-MB-231 cells assessed as downregulation of Bcl-XL level at 5 uM up to 48 hrs by Western blot method; assay type: cell-based; in short: as §1
[14] = molecular target: Megakaryocyte-associated tyrosine-protein kinase (Homo sapiens, UniProt P42679); assay: Inhibition of CTK/MATK (unknown origin)
[15] = molecular target: Signal transducer and activator of transcription 3 (Homo sapiens) (UniProt P40763); assay: Inhibition of STAT3 phosphorylation in human MDA-MB-231 cells assessed as downregulation of survivin level at 5 uM up to 48 hrs by Western blot method; assay type: cell-based; in short: as §1
[16] = molecular target: Tyrosine-protein kinase JAK3 (Homo sapiens) (UniProt P52333); assay: Inhibition of JAK3 (unknown origin) at 20 uM
[17] = molecular target: Tyrosine-protein kinase JAK1 (Homo sapiens) (UniProt P23458); assay: Inhibition of JAK1 (unknown origin) at 20 uM
[18] = molecular target: Cytoplasmic tyrosine-protein kinase BMX (Homo sapiens, UniProt P51813); assay: Inhibition of BMX/ETK (unknown origin)
[19] = molecular target: Signal transducer and activator of transcription 3 (Homo sapiens) (UniProt P40763); assay: Inhibition of STAT3 phosphorylation at Tyr705 in human MDA-MB-468 cells at 5 uM measured at 4 hrs by Western blot method; assay type: cell-based
[20] = molecular target: Tyrosine-protein kinase Lyn (Homo sapiens, UniProt P07948); assay: Inhibition of LYN B (unknown origin)
Sequence of Tyrosine-protein kinase Lyn (P07948 whole entry): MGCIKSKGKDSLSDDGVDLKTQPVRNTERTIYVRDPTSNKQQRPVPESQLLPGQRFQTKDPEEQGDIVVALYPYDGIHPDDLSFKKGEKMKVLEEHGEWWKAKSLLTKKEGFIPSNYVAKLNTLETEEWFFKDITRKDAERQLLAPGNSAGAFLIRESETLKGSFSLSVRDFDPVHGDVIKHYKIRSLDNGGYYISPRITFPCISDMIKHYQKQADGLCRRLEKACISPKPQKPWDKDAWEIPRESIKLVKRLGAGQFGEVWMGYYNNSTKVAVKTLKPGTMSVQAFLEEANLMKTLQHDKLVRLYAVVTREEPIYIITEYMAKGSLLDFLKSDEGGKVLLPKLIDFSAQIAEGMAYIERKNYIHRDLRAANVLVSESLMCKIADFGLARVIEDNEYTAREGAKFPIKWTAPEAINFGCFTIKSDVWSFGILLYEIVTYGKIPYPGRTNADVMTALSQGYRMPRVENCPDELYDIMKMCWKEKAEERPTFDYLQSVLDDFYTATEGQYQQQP

[21] = molecular target: Signal transducer and activator of transcription 3 (Homo sapiens) (UniProt P40763); assay: Inhibition of STAT3 phosphorylation in human MDA-MB-468 cells assessed as down regulation of survivin level at 5 uM up to 48 hrs by Western blot method; assay type: cell-based; in short: as §1
[22] = molecular target: Calcium/calmodulin-dependent protein kinase type II subunit gamma (Homo sapiens, UniProt Q13555); assay: Inhibition of CaMK2gamma (unknown origin)
Sequence of Calcium/calmodulin-dependent protein kinase type II subunit gamma (Q13555 whole entry): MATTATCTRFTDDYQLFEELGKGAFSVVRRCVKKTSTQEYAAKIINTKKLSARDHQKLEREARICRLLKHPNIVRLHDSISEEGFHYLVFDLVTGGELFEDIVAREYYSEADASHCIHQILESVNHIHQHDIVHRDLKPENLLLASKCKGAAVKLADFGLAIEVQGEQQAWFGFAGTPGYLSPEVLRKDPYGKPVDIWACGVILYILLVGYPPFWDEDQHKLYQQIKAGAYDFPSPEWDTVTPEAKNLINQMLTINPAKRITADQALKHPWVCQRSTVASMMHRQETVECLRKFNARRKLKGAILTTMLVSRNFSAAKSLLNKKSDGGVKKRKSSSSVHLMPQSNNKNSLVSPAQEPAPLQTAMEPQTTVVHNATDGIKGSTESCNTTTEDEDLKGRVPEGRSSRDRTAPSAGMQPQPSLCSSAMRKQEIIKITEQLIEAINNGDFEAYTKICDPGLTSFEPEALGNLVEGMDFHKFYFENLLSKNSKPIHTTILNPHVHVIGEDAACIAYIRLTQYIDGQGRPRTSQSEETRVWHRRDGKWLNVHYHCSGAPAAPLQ

[23] = molecular target: Tyrosine-protein kinase JAK2 (Homo sapiens) (UniProt O60674); assay: Inhibition of JAK2 (unknown origin) at 20 uM
Sequence of Tyrosine-protein kinase JAK2 (Homo sapiens) (O60674 whole entry): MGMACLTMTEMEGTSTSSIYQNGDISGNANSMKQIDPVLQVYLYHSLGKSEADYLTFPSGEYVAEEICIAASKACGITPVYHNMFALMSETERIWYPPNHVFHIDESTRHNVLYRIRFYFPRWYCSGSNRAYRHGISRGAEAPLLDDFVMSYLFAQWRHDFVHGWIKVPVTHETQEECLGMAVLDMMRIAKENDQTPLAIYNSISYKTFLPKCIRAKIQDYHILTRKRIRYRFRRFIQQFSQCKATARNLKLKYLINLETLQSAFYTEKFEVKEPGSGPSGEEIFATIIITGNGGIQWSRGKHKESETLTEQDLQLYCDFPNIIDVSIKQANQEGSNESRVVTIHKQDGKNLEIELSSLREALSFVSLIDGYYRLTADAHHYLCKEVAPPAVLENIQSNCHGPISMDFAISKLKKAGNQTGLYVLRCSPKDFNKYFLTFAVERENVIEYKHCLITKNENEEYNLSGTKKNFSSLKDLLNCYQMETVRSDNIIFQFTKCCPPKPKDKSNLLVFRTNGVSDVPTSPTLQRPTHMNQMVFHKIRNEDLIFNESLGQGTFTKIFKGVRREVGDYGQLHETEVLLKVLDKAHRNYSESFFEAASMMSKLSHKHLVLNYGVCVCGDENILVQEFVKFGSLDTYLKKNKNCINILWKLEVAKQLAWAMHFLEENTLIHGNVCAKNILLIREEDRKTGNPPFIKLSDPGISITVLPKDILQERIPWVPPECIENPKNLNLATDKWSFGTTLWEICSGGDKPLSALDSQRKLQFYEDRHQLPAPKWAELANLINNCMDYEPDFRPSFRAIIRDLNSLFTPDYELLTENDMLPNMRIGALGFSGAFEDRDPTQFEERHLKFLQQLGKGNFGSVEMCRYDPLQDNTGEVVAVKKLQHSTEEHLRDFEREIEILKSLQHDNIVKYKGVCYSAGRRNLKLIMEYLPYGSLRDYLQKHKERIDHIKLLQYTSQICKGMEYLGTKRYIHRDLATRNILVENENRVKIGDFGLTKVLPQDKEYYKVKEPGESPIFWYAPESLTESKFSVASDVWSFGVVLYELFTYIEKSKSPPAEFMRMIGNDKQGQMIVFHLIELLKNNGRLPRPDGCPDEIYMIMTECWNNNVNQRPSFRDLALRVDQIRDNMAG

[24] = molecular target: Signal transducer and activator of transcription 3 (Homo sapiens) (UniProt P40763); assay: Inhibition of STAT3 phosphorylation at Tyr705 in human MDA-MB-231 cells at 5 uM measured at 4 hrs by Western blot method; assay type: cell-based
Insulin receptor = Insulin receptor (Homo sapiens, UniProt P06213); assay: Inhibition of IR (unknown origin)
[25] = molecular target: RAC-alpha serine/threonine-protein kinase (Homo sapiens) (UniProt P31749); assay: Inhibition of Akt phosphorylation in human MDA-MB-468 cells by Western blot method; assay type: cell-based
Sequence of RAC-alpha serine/threonine-protein kinase (Homo sapiens) (P31749 whole entry): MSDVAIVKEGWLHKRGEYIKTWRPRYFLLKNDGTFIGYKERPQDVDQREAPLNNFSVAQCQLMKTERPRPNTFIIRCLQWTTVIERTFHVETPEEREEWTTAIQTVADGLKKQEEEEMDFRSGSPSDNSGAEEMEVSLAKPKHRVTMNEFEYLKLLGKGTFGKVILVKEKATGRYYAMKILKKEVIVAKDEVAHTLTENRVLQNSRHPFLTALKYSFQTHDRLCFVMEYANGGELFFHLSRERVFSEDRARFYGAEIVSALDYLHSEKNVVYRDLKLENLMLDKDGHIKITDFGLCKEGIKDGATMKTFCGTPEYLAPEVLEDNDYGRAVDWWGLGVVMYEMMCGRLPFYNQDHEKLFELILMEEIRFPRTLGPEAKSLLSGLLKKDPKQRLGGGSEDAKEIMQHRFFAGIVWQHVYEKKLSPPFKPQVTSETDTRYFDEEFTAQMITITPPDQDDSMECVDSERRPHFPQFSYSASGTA

[26] = molecular target: Tyrosine-protein kinase BTK (Homo sapiens, UniProt Q06187); assay: Inhibition of BTK (unknown origin)
[27] = molecular target: T1, Maternal embryonic leucine zipper kinase; assay: Inhibition of MELK in human MDA-MB-468 cells assessed as decrease in p53 phosphorylation at Ser15 residue at 5 uM by Western blot method; assay type: cell-based; conditions: TDE = time-dependent effect; in short: as §1
Target sequence in this assay (Q14680 whole entry, looked up): as the sequence (Q14680 whole entry) above

[28] = molecular target: Signal transducer and activator of transcription 3 (Homo sapiens) (UniProt P40763); assay: Inhibition of STAT3 in human MDA-MB-468 cells assessed as decrease in autophagic flux by measuring accumulation of LC3B-2 level at 5 uM after 4 hrs in presence of bafilomycin A by Western blot method; assay type: cell-based; in short: as §2
Angiopoietin-1 receptor = Angiopoietin-1 receptor (Homo sapiens, UniProt Q02763); assay: Inhibition of TIE2/TEK (unknown origin)
[29] = molecular target: Calcium/calmodulin-dependent protein kinase type II subunit delta (Homo sapiens, UniProt Q13557); assay: Inhibition of CaMK2delta (unknown origin)
[30] = molecular target: T1, Maternal embryonic leucine zipper kinase; assay: Inhibition of MELK in human MDA-MB-468 cells assessed as decrease in cyclin A2 level at 5 uM measured over 48 hrs by Western blot method; assay type: cell-based; in short: as §1
Target sequence in this assay (Q14680 whole entry, looked up): as the sequence (Q14680 whole entry) above

[31] = molecular target: T1, Maternal embryonic leucine zipper kinase; assay: Inhibition of MELK (unknown origin) at 20 uM relative to control
Target sequence in this assay (Q14680 whole entry, looked up): as the sequence (Q14680 whole entry) above

[32] = molecular target: T1, Maternal embryonic leucine zipper kinase; assay: Inhibition of MELK in human MDA-MB-231 cells assessed as upregulation of p53-dependent p21WAF1/CIP1 expression at 5 uM by Western blot method; assay type: cell-based; conditions: TDE = time-dependent effect; in short: as §1
Target sequence in this assay (Q14680 whole entry, looked up): as the sequence (Q14680 whole entry) above

MDA-MB-231 [33] = assay: Cytotoxicity against human MDA-MB-231 cells assessed as inhibition of anchorage-independent colony formation on soft agar after 10 days by crystal violet staining based assay; assay type: functional, cell-based; conditions: MDA-MB-231, 240 h
In short: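 Base layer 0.5% agar, top layer 0.3% agar containing the cells, both in DMEM with 10% FBS. Feeding medium held compound at the indicated concentrations or 1% DMSO and was changed twice weekly for 10 d at 37 °C, 5% CO2. Colonies were stained with 0.005% crystal violet and counted under a dissecting microscope. Values are mean ± SE of six fields from two independent samples.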

[34] = molecular target: T1, Maternal embryonic leucine zipper kinase; assay: Inhibition of MELK in human MDA-MB-468 cells assessed as upregulation of p53-dependent p21WAF1/CIP1 expression at 5 uM by Western blot method; assay type: cell-based; conditions: TDE = time-dependent effect; in short: as §1
Target sequence in this assay (Q14680 whole entry, looked up): as the sequence (Q14680 whole entry) above

[35] = molecular target: Calcium/calmodulin-dependent protein kinase type 1 (Homo sapiens, UniProt Q14012); assay: Inhibition of CaMK1alpha (unknown origin)
[36] = molecular target: Signal transducer and activator of transcription 3 (Homo sapiens) (UniProt P40763); assay: Inhibition of [gamma32P]-ATP labelled DNA binding to STAT3 dimer (unknown origin) at 5 uM after 4 hrs by electrophoretic mobility shift assay
In short: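 STAT3 consensus oligonucleotide was 5'-labeled with [γ-32P]ATP using polynucleotide kinase. Nuclear protein (2 µg) was incubated with probe for 30 min on ice in 10 mM Tris, 50 mM KCl, 1 mM DTT, 50 µM EDTA, 50 ng/µL poly(dI-dC), pH 7.5. Samples were run on a 4% native polyacrylamide gel in Tris-glycine-EDTA, then the gel was dried and autoradiographed.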

## CCN(CC)CCCCNc1nc(/C=C/c2c(Cl)cc(Cl)cc2Cl)nc2ccc(N)cc12
[1]
  IC50: 2.1 µM

## Nc1ccc2nc(/C=C/c3ccc(C(F)(F)F)cc3)nc(NCCCN3CCOCC3)c2c1
[1]
  IC50: 3.5 µM

## CC1CCN(c2nc(/C=C/c3ccccc3)nc3ccccc23)CC1
MDA-MB-231 [2]
  IC50: > 10 µM

## CCN(CC)CCCC(C)Nc1nc(/C=C/c2c(Cl)cc(Cl)cc2Cl)nc2ccc(N)cc12 (stereo not drawn)
[3]
  inhibition: inactive
MDA-MB-468
  Activity: inactive
[4]
  IC50: 8.8 µM
[5]
  IC50: > 100 µM
[6]
  IC50: 23.9 µM
[7]
  inhibition: Active
[8]
  IC50: 42.7 µM
[9]
  inhibition: Active
[10]
  IC50: 9 µM
[11]
  inhibition: inactive
[12]
  inhibition: Active
[13]
  inhibition: Active
[14]
  IC50: 14.7 µM
[15]
  inhibition: Active
[16]
  inhibition: inactive
[17]
  inhibition: inactive
[18]
  IC50: 1.9 µM
[19]
  inhibition: Active
[1]
  IC50: 1.4 µM
[20]
  IC50: 10.5 µM
[21]
  inhibition: Active
[22]
  IC50: 9.2 µM
[23]
  inhibition: inactive
[24]
  inhibition: Active
Insulin receptor
  IC50: > 100 µM
MDA-MB-231 [2]
  IC50: 2 µM
[25]
  inhibition: inactive
[26]
  IC50: 6.7 µM
[27]
  inhibition: Tde
[28]
  inhibition: Active
Angiopoietin-1 receptor
  IC50: 1.8 µM
[29]
  IC50: 9.1 µM
[30]
  inhibition: Active
[31]
  inhibition: > 98%
[32]
  inhibition: Tde
MDA-MB-231 [33]
  IC50: 3 to 7 µM
[34]
  inhibition: Tde
[35]
  IC50: 6.9 µM

## C(=C\c1nc(N2CCCC2)c2ccccc2n1)/c1ccccc1
MDA-MB-231 [2]
  IC50: < 10 µM

## CCN(CC)CCNc1nc(/C=C/c2ccc(Cl)cc2)nc2cc3ccccc3cc12
MDA-MB-231 [2]
  IC50: < 10 µM

## CCN(CC)CCCC(C)Nc1nc(/C=C/c2ccccc2)nc2cc(Cl)ccc12 (stereo not drawn)
[3]
  inhibition: inactive
[7]
  inhibition: Active
[9]
  inhibition: Active
[11]
  inhibition: inactive
[13]
  inhibition: Active
[15]
  inhibition: Active
[36]
  inhibition: Active
[19]
  inhibition: Active
[21]
  inhibition: Active
[24]
  inhibition: Active
[25]
  inhibition: inactive
[27]
  inhibition: Tde
[30]
  inhibition: Active
[32]
  inhibition: Tde
[34]
  inhibition: Tde
